Results from different studies.
Target: Acetylcholinesterase (ACHE, Homo sapiens, UniProt P22303)
Read-out: enzyme activity
Mode: inhibitor

With `COc1cc(-c2nc3ccccc3s2)cc2c1OCC(=O)N2CC(=O)N[C@@H](C)C(=O)O` the IC50 was > 290000 nM (Ellman).
The IC50 of `Cc1cccc(C)c1NC(=O)CSc1nnc(COc2ccc3ccccc3c2)n1-c1ccccc1` is reported as 1010 nM (Ellman).
With `CC(=O)c1c(C)c2cnc(Nc3ccc(C4CCN(CCS(C)(=O)=O)CC4)cn3)nc2n(C2CCCC2)c1=O` the IC50 was 250 nM.
`O=C(CSc1nnc(COc2ccc3ccccc3c2)n1-c1ccccc1)Nc1ccccc1` gave an IC50 of 1870 nM (Ellman).
For `O=c1cc(CSc2ccc(N=Cc3cccc(Br)c3)cc2)occ1O`, the IC50 was 5580 nM (Ellman).
The IC50 of `Cc1cc(C)cc(NC(=O)CSc2nnc(COc3ccc4ccccc4c3)n2-c2ccccc2)c1` is reported as 1120 nM (Ellman).
`O=c1cc(CSc2ccc(N=Cc3ccc([N+](=O)[O-])cc3)cc2)occ1O` has an IC50 of 8380 nM (Ellman).
With `COc1cc(-c2nc3ccccc3s2)cc2c1OCC(=O)N2CC(=O)N[C@H](C(=O)O)C(C)C` the IC50 was > 273000 nM (Ellman).
`Cc1ccc(NC(=O)CSc2nnc(COc3ccc4ccccc4c3)n2-c2ccccc2)cc1C` gave an IC50 of 778 nM (Ellman).
For `O=c1cc(CSc2ccc(N=Cc3cccc(O)c3)cc2)occ1O`, the IC50 was 3640 nM (Ellman).
The IC50 of `CC(C)c1cc2c(c(O)c1O)[C@@]1(C(=O)O)CCCC(C)(C)[C@@H]1CC2` is reported as 0.78 nM.
The IC50 of `O=c1cc(CSc2ccc(N=Cc3ccc(Cl)cc3)cc2)occ1O` is reported as 1330 nM (Ellman).
With `CC[C@H](C)[C@@H](NC(=O)COc1c(NC(C)=O)cc(-c2nc3ccccc3s2)cc1OC)C(=O)O` the IC50 was > 264000 nM (Ellman).
The IC50 of `O=c1cc(CSc2ccc(N=Cc3ccc(Br)cc3)cc2)occ1O` is reported as 570 nM (Ellman).
`CC[C@@H](C)[C@H](NC(=O)CN1C(=O)COc2c(OC)cc(-c3nc4ccccc4s3)cc21)C(=O)O` has an IC50 of > 265000 nM (Ellman).
`CC(C)c1cc2c(c(O)c1O)[C@@]13CCCC(C)(C)[C@@H]1C[C@@H]2OC3=O` gave an IC50 of 0.81 nM.
